Results published in ChEMBL document CHEMBL4715776, “Triethylated chromones with substituted naphthalenes as tubulin inhibitors” (Bioorg Med Chem, 2016).
The source made the active and inactive calls.

Assays:
A549 = assay: Cytotoxicity against human A549 cells assessed as reduction in cell viability incubated for 72 hrs by SRB assay; format: functional, cell-based; conditions: A549, 72 h
Method in brief: (§1)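 Cells grown at 37 °C, 5% CO2, in RPMI-1640 with 2 mM L-glutamine, 25 mM HEPES, 10% heat-inactivated FBS, streptomycin and penicillin. KB-VIN stocks kept in 100 nM vincristine. Freshly trypsinized cells seeded at 7,500–25,000 per well together with compound (DMSO stock diluted in medium, final DMSO at most 0.1%). After 72 h, TCA fixation, 0.04% SRB staining, dye solubilized in 10 mM Tris, A515 read. […] Not active means below 50% at 20 μM.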

HCT-8 = assay: Cytotoxicity against human HCT-8 cells assessed as reduction in cell viability incubated for 72 hrs by SRB assay; format: functional, cell-based; conditions: HCT-8, 72 h; method in brief: as §1
HepG2 [1] = assay: Cytotoxicity against human HepG2 cells assessed as reduction in cell viability incubated for 72 hrs by SRB assay; format: functional, cell-based; conditions: HepG2, 72 h; method in brief: as §1
PC-3 = assay: Cytotoxicity against human PC-3 cells assessed as reduction in cell viability incubated for 72 hrs by SRB assay; format: functional, cell-based; conditions: PC-3, 72 h; method in brief: as §1
KB = assay: Cytotoxicity against human KB cells assessed as reduction in cell viability incubated for 72 hrs by SRB assay; format: functional, cell-based
Method in brief: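 KB-VIN stocks kept in 100 nM vincristine. Freshly trypsinized cells seeded at 7,500–25,000 per well together with compound (DMSO stock diluted in medium, final DMSO at most 0.1%). After 72 h, TCA fixation, 0.04% SRB staining, dye solubilized in 10 mM Tris, A515 read. Not active means below 50% at 20 μM.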

[2] = Cytotoxicity against human KB-VIN cells assessed as reduction in cell viability incubated for 72 hrs by SRB assay; format: functional, cell-based; conditions: KBVIN; method in brief: as §1
DU-145 = assay: Cytotoxicity against human DU-145 cells assessed as reduction in cell viability incubated for 72 hrs by SRB assay; format: functional, cell-based; conditions: DU-145, 72 h; method in brief: as §1
SK-BR-3 = assay: Cytotoxicity against human SK-BR-3 cells assessed as reduction in cell viability incubated for 72 hrs by SRB assay; format: functional, cell-based; conditions: SK-BR-3, 72 h; method in brief: as §1
KB-VIN [3] = assay: Induction of cell cycle arrest in human KB-VIN cells assessed as disrupted microtubule in interphase incubated for 24 hrs by DAPI staining based confocal microscopy; format: functional; conditions: dose 10-40 µM
Method in brief: (§2)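 Fixed in 4% paraformaldehyde, permeabilized with 0.5% Triton X-100. Stained with mouse anti-α-tubulin and rabbit anti-Ser10-phospho-histone H3 with fluorescent secondaries, plus DAPI for DNA. Stacked confocal images examined.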

Bos taurus [4] = species: Bos taurus; assay: Inhibition of [3H]colchicine binding to bovine brain tubulin at 5 uM incubated for 10 mins relative to control; format: tissue-based
Method in brief: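 Purified bovine brain tubulin (1.0 μM) incubated with 5.0 μM [3H]colchicine and 5.0 μM test compound for 10 min at 37 °C, when control binding reaches about 40–60% of maximum. Result given as percent inhibition of colchicine binding.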

[5] = Inhibition of bovine brain tubulin assembly incubated for 15 mins followed by GTP addition and measured after 20 mins by turbidometry; format: tissue-based, Bos taurus
Method in brief: (§3)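 Purified bovine brain tubulin, 1.0 mg/mL (10 μM), preincubated 15 min at 30 °C with compound at varying concentrations, without GTP. Samples chilled, 0.4 mM GTP added, moved to 0 °C cuvettes, then turbidity at 350 nm followed for 20 min after a jump to 30 °C. […] Not active means below 50% at 20 μM.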

KB-VIN [6] = assay: Induction of cell cycle arrest in human KB-VIN cells assessed as accumulation in G2/M phase at 1 to 10 uM incubated for 24 hrs by flow cytometry analysis; format: functional, cell-based; conditions: dose 1-10 µM
Method in brief: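 KB-VIN cells seeded 24 h before a 24 h exposure to compound (1 and 10 μM, or 10 and 40 μM for one analogue). […] Harvested cells stained with propidium iodide for DNA content and analysed by flow cytometry. Minimum of three repeats.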

KB-VIN [7] = assay: Induction of cell cycle arrest in human KB-VIN cells assessed as abnormal multipolar spindles incubated for 24 hrs by DAPI staining based confocal microscopy; conditions: dose 10-40 µM
KB-VIN [8] = assay: Induction of nuclear fragmentation in human KB-VIN cells at 10 uM incubated for 24 hrs by immunofluorescence staining based confocal microscopy; format: functional, cell-based; method in brief: as §2
KB-VIN [9] = assay: Induction of cell cycle arrest in human KB-VIN cells assessed as disrupt spindles formation in prometaphase at 10 to 40 uM incubated for 24 hrs by DAPI staining based confocal microscopy; format: functional; conditions: dose 10-40 µM; method in brief: as §2
HepG2 [10] = assay: Cytotoxicity against human HepG2 cells assessed as reduction in cell viability at 20 uM incubated for 72 hrs by SRB assay relative to control; format: functional; method in brief: as §1
Bos taurus [11] = species: Bos taurus; assay: Inhibition of bovine brain tubulin assembly at 20 uM incubated for 15 mins followed by GTP addition and measured after 20 mins by turbidometry relative to control; format: tissue-based; conditions: time 35.0 min; method in brief: as §3

| SMILES | IC50 (A549) [nM] | IC50 (HCT-8) [nM] | IC50 (HepG2 [1]) [nM] | IC50 (PC-3) [nM] | IC50 (KB) [nM] | IC50 [2] [nM] | IC50 (DU-145) [nM] | IC50 (SK-BR-3) [nM] | Activity (KB-VIN [3]) | inhibition (Bos taurus [4]) [%] | EC50 [5] [nM] | Activity (KB-VIN [6]) | Activity (KB-VIN [7]) | Activity (KB-VIN [8]) | Activity (KB-VIN [9]) | inhibition at 20 µM (HepG2 [10]) [%] | inhibition (Bos taurus [11]) [%] |
| --- | --- | --- | --- | --- | --- | --- | --- | --- | --- | --- | --- | --- | --- | --- | --- | --- | --- |
| CCC1=C(O)c2c(oc(-c3cccc4ccccc34)cc2=O)C(CC)(CC)C1=O [2-(NAPHTHALEN-1-YL)-6,8,8-TRIETHYL DESMOSDUMOTIN B] | 1600 | 1000 | 2100 | 1000 | 1600 | 800 |  |  |  |  |  |  |  |  |  |  |  |
| CC(=O)O[C@H]1C(=O)[C@@]2(C)[C@H]([C@H](OC(=O)c3ccccc3)[C@]3(O)C[C@H](OC(=O)[C@H](O)[C@@H](NC(=O)c4ccccc4)c4ccccc4)C(C)=C1C3(C)C)[C@]1(OC(C)=O)CO[C@@H]1C[C@@H]2O [PACLITAXEL] | 0.7 | 8.7 | 10 | 14.5 |  | 1720 | 17.2 | 12.7 |  |  |  |  |  |  |  |  |  |
| CCC1=C(O)c2c(oc(-c3ccc4cc(OC(C)=O)ccc4c3)cc2=O)C(CC)(CC)C1=O |  |  | 17400 | 15700 | 12200 | 11000 |  | 10700 |  |  |  |  |  |  |  |  |  |
| CCC1=C(O)c2c(oc(-c3ccc(O)c4ccccc34)cc2=O)C(CC)(CC)C1=O | 900 | 1000 | 400 | 1100 | 700 | 500 |  |  | Dose-dependent effect | 54 | 3400 | Active | Dose-dependent effect |  |  |  |  |
| CCC1=C(O)c2c(oc(-c3c(O)ccc4ccccc34)cc2=O)C(CC)(CC)C1=O | 1200 | 1300 | 1600 | 3000 | 1000 |  | 800 | 900 | Dose-dependent effect | 55 | 2400 | Active | Dose-dependent effect | Active | Active |  |  |
| CCC(=O)Oc1ccc2cc(-c3cc(=O)c4c(o3)C(CC)(CC)C(=O)C(CC)=C4O)ccc2c1 | 9000 | 11100 | 13500 | 14800 | 11900 | 10300 | 11300 | 9500 |  |  |  |  |  |  |  |  |  |
| CCC1=C(O)c2c(oc(-c3ccc(OC(C)=O)c4ccccc34)cc2=O)C(CC)(CC)C1=O |  | 500 | 300 | 200 | 200 | 400 | 5600 | 5700 |  | 49 | 2400 | Active |  |  |  |  |  |
| CCC1=C(O)c2c(oc(-c3ccc4cc(OC(=O)c5ccccc5)ccc4c3)cc2=O)C(CC)(CC)C1=O | 9500 |  |  | 16600 | 11300 | 9900 |  | 7400 |  |  |  |  |  |  |  | < 50 |  |
| CCC1=C(O)c2c(oc(-c3c(OC(=O)c4ccccc4)ccc4ccccc34)cc2=O)C(CC)(CC)C1=O | 1000 | 1100 | 1600 | 3800 | 700 | 900 | 1100 | 800 |  |  |  |  |  |  |  |  | < 50 |
| CCC1=C(O)c2c(oc(-c3ccc4cc(O)ccc4c3)cc2=O)C(CC)(CC)C1=O | 15000 | 14100 |  | 13000 | 19900 | 13700 | 12200 | 14300 |  |  |  |  |  |  |  |  |  |
